Source: ChEMBL document CHEMBL3526140, “Prediction of human intestinal absorption of the prodrug temocapril by in situ single-pass perfusion using rat intestine with modified hydrolase activity” (Drug Metab Dispos, 2011)

Assays:
[1] = Drug hydrolysis in intact Wistar rat jejunal S9 fraction at 500 uM assessed per mg protein in presence of 1000 uM CES inhibitor BNPP; type: ADME, Jejunum; details: s9, 500 µM
In short: (§1)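 Jejunal mucosal homogenate or S9 (HEPES pH 7.4/KCl) taken from intact jejunum, or after 40 min perfusion with or without 400 µM BNPP. Protein at 400 µg/ml incubated at 37°C with 500 µM drug. Added BNPP (100 or 1000 µM) pre-incubated 5 min. Temocaprilat formed measured by HPLC and given as nmol/min/mg protein and % of control. Mean ± S.D., n = 4.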

[2] = Permeability in Wistar rat jejunum at 100 uM at pH 7.4 by in-situ single-pass perfusion method; type: ADME, tissue-based; details: other: in-situ single-pass perfusion of the jejunum, read-out: Peff (converted)
In short: (§2)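 Rats fasted 18–24 h and anesthetized with intraperitoneal pentobarbital. Jejunal loop perfused at 0.2 ml/min with phosphate buffer (pH 5.4, 6.4 or 7.4) containing 100 μM drug and FD-4 (0.1 mg/ml). Vascular perfusate was Krebs–Henseleit bicarbonate buffer (pH 7.4) at 2.5 ml/min, segment kept at 37°C. Drug and metabolite measured by HPLC (UV 258 nm). Peff normalized to 10 cm intestine; mean ± S.D., n = 3–6.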

[3] = Drug hydrolysis in Wistar rat duodenal S9 fraction assessed as rate of hydrolysis per mg protein; type: ADME, Duodenum
In short: (§3)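 Duodenal or jejunal mucosa from fasted rats homogenized in 50 mM HEPES (pH 7.4) with 1.15% KCl; S9 is the 9000 g supernatant. S9 pre-incubated 5 min at 37°C, then drug added at 10–500 µM final (1% DMSO). Run for 20 min, stopped with acetonitrile, temocaprilat formed measured by HPLC. Km and Vmax from Michaelis–Menten nonlinear fit. Inhibitor (1 mM BNPP) pre-incubated 5 min. Results as % of control.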

[4] = test system: Jejunum; assay: Drug hydrolysis in perfused Wistar rat jejunum mucosal homogenate at 500 uM assessed per mg protein; type: ADME, tissue-based; details: tissue homogenate; in short: as §1
[5] = test system: Jejunum; assay: Drug uptake in Wistar rat jejunum pre-perfused with 400 uM CES inhibitor BNPP assessed as rate of drug appearance at 100 uM at pH 6.4 by in-situ single-pass perfusion method; type: ADME, tissue-based; details: in vivo, pH 6.4, 100 µM
In short: (§4)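 Same in situ jejunal single-pass perfusion, with carboxylesterase blocked by pre-perfusing the lumen with 400 µM BNPP for 40 min. Then 100 µM drug in luminal phosphate buffer (pH 5.4 or 6.4) at 0.2 ml/min. Vascular Krebs–Henseleit (pH 7.4) at 2.5 ml/min. Luminal, vascular and tissue levels measured by HPLC. Rates are luminal disappearance and appearance in lumen or mesenteric vein. Mean ± S.D., n = 3.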

[6] = Drug hydrolysis in perfused Wistar rat jejunal S9 fraction at 500 uM assessed per mg protein; type: ADME, Jejunum; details: s9, 500 µM; in short: as §1
[7] = Drug hydrolysis in Wistar rat jejunal S9 fraction in presence of 1 mM CES inhibitor BNPP; type: ADME, Jejunum; in short: as §3
[8] = Permeability in Wistar rat jejunum pre-perfused with 400 uM CES inhibitor BNPP at 100 uM at pH 6.4 by in-situ single-pass perfusion method; type: ADME, tissue-based; details: other: in-situ single-pass perfusion of the jejunum, pH 6.4, with BNPP (CES inhibitor) 400 uM, read-out: Peff (converted)
In short: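 Fasted, pentobarbital-anesthetized rats. Jejunum pre-perfused with BNPP (400 µM) for 40 min to inhibit CES. Lumen then perfused at 0.2 ml/min with 100 μM drug in phosphate buffer (pH 5.4 or 6.4). Vascular side received Krebs–Henseleit buffer (pH 7.4) at 2.5 ml/min. Luminal drug quantified by HPLC; Peff normalized to 10 cm segment; mean ± S.D., n = 3.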

[9] = test system: Jejunum; assay: Apparent hydrolytic clearance in Wistar rat jejunum at 100 uM at pH 7.4 by in-situ single-pass perfusion method; type: ADME, tissue-based; details: in vivo
In short: (§5)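 Rats fasted 18–24 h, anesthetized with intraperitoneal pentobarbital. Isolated cannulated jejunal segment kept at 37°C in Krebs–Henseleit buffer with 3% BSA and 10 mM glucose. Vascular perfusion with Krebs–Henseleit (pH 7.4) at 2.5 ml/min. Lumen perfused at 0.2 ml/min with phosphate buffer (pH 5.4, 6.4 or 7.4) containing 100 µM drug plus FD-4. Luminal and vascular samples assayed by HPLC (UV 258 nm). Parameters normalized to 10 cm intestine. Mean ± S.D., n = 3–6.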

[10] = test system: Jejunum; assay: Apparent hydrolytic clearance in Wistar rat jejunum pre-perfused with 400 uM CES inhibitor BNPP at 100 uM at pH 6.4 by in-situ single-pass perfusion method; type: ADME, tissue-based; details: in vivo, pH 6.4, 100 µM; in short: as §4
[11] = test system: Jejunum; assay: Drug hydrolysis in intact Wistar rat jejunum mucosal homogenate at 500 uM assessed per mg protein in presence of 1000 uM CES inhibitor BNPP; type: ADME, tissue-based; details: tissue homogenate; in short: as §1
[12] = test system: Jejunum; assay: Intracellular drug level in Wistar rat jejunum assessed as temocaprilat level pre-perfused with 400 uM CES inhibitor BNPP at 100 uM at pH 5.4 by in-situ single-pass perfusion method; type: ADME, tissue-based; details: in vivo, pH 5.4, 100 µM; in short: as §4
[13] = test system: Jejunum; assay: Apparent hydrolytic clearance in Wistar rat jejunum pre-perfused with 400 uM CES inhibitor BNPP at 100 uM at pH 5.4 by in-situ single-pass perfusion method; type: ADME, tissue-based; details: in vivo, pH 5.4, 100 µM; in short: as §4
[14] = test system: Jejunum; assay: Apparent absorption clearance in Wistar rat jejunum pre-perfused with 400 uM CES inhibitor BNPP at 100 uM at pH 5.4 by in-situ single-pass perfusion method; type: ADME, tissue-based; details: in vivo, pH 5.4, 100 µM; in short: as §4
[15] = test system: Jejunum; assay: Drug hydrolysis in intact Wistar rat jejunum mucosal homogenate at 500 uM assessed per mg protein; type: ADME, tissue-based; details: tissue homogenate; in short: as §1
[16] = Permeability in Wistar rat jejunum at 100 uM at pH 6.4 by in-situ single-pass perfusion method; type: ADME, tissue-based; details: other: in-situ single-pass perfusion of the jejunum, read-out: Peff (converted); in short: as §2
[17] = test system: Jejunum; assay: Intracellular drug level in Wistar rat jejunum at 100 uM at pH 6.4 by in-situ single-pass perfusion method; type: ADME, tissue-based; details: in vivo; in short: as §5
[18] = test system: Jejunum; assay: Apparent absorption clearance in Wistar rat jejunum at 100 uM at pH 5.4 by in-situ single-pass perfusion method; type: ADME, tissue-based; details: in vivo, pH 5.4, 100 µM; in short: as §5
[19] = Ratio of Vmax to Km for drug jejunal in Wistar rat jejunal S9 fraction assessed per mg protein
[20] = Drug hydrolysis in perfused Wistar rat jejunal S9 fraction at 500 uM assessed per mg protein in presence of 400 uM CES inhibitor BNPP; type: ADME, Jejunum; details: s9, 500 µM; in short: as §1
[21] = test system: Jejunum; assay: Drug uptake in Wistar rat jejunum pre-perfused with 400 uM CES inhibitor BNPP assessed as rate of temocaprilat disappearance at 100 uM at pH 6.4 by in-situ single-pass perfusion method; type: ADME, tissue-based; details: in vivo, pH 6.4, 100 µM; in short: as §4
[22] = test system: Jejunum; assay: Drug uptake in Wistar rat jejunum pre-perfused with 400 uM CES inhibitor BNPP assessed as rate of drug appearance at 100 uM at pH 5.4 by in-situ single-pass perfusion method; type: ADME, tissue-based; details: in vivo, pH 5.4, 100 µM; in short: as §4
[23] = test system: Jejunum; assay: Intracellular drug level in Wistar rat jejunum at 100 uM at pH 5.4 by in-situ single-pass perfusion method; type: ADME, tissue-based; details: in vivo; in short: as §5
[24] = test system: Jejunum; assay: Intracellular drug level in Wistar rat jejunum assessed as temocaprilat level pre-perfused with 400 uM CES inhibitor BNPP at 100 uM at pH 6.4 by in-situ single-pass perfusion method; type: ADME, tissue-based; details: in vivo, pH 6.4, 100 µM; in short: as §4
[25] = test system: Jejunum; assay: Drug hydrolysis in intact Wistar rat jejunum mucosal homogenate at 500 uM assessed per mg protein in presence of 100 uM CES inhibitor BNPP; type: ADME, tissue-based; details: tissue homogenate; in short: as §1
[26] = Drug hydrolysis in Wistar rat jejunal S9 fraction assessed as rate of hydrolysis per mg protein; type: ADME, Jejunum; in short: as §3
[27] = Ratio of Vmax to Km for drug hydrolysis in Wistar rat duodenal S9 fraction assessed per mg protein; type: ADME, Duodenum
In short: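 Duodenal or jejunal mucosal S9 (9000 g supernatant) in 50 mM HEPES pH 7.4, pre-incubated 5 min at 37°C. Substrate added at 10–500 µM final in 1% DMSO and incubated 20 min; stopped with acetonitrile. Temocaprilat formation measured by HPLC. Km and Vmax from nonlinear Michaelis–Menten fit; intrinsic clearance as Vmax/Km; mean ± S.D.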

Drug degradation [1]: 0.488 nmol/min | Papp at 100 µM [2]: 54.2 ×10⁻⁶ cm/s | Vmax [3]: 5.2 nmol/min/mg | Drug degradation [4]: 3.96 nmol/min | CL [5]: 0.696 nmol/min | Drug degradation [6]: 4.28 nmol/min | Stability [7]: Stable | Papp at 100 µM [8]: 38.7 ×10⁻⁶ cm/s | CL [9]: 43.2 µL/min | CL [10]: 19.5 µL/min | Drug degradation [11]: 1.97 nmol/min | Drug uptake [12]: 17 nmol/g | CL [13]: 24.9 µL/min | CL(app) [14]: 10.6 µL/min | Drug degradation [15]: 4.17 nmol/min | Papp at 100 µM [16]: 57.2 ×10⁻⁶ cm/s | Drug uptake [17]: 1.83 nmol/g | CL(app) [18]: 3.59 µL/min | Vmax/Km [19]: 108 µL/min | Drug degradation [20]: 0.625 nmol/min | CL [21]: 1.17 nmol/min | CL [22]: 0.862 nmol/min | Drug uptake [23]: 5.46 nmol/g | Drug uptake [24]: 14.6 nmol/g | Drug degradation [25]: 2.23 nmol/min | Vmax [26]: 5.11 nmol/min/mg | Vmax/Km [27]: 109 µL/min
SMILES: CCOC(=O)[C@H](CCc1ccccc1)N[C@H]1CS[C@H](c2cccs2)CN(CC(=O)O)C1=O [TEMOCAPRIL]
